From ChEMBL document CHEMBL1138232, “Optimization of naphthalimide-imidazoacridone with potent antitumor activity leading to clinical candidate (HKH40A, RTA 502)” (J Med Chem, 2007)
pIC50: −log10 of the molar value.

Key:
[1] = system: T47D; test: Antitumor activity against human T47D cells after 48 hrs; assay type: functional
Method in brief: (§1)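 NCI 60 human tumour cell line screen; 48 h continuous drug exposure. Compounds tested as tri(methanesulfonate) salts, soluble in water and dilute buffers. Dilute solutions are light-sensitive and adsorb to glass or quartz.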

[2] = system: OVCAR-4; test: Antitumor activity against human OVCAR4 cells after 48 hrs; assay type: functional; details: OVCAR-4, 48 h
Method in brief: (§2)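 Tested in the NCI 60 human tumour cell line screen, with continuous drug exposure for 48 h. Values include LC50 derived from the screen.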

[3] = system: HCT-116; test: Cell cycle arrest in HCT116 cells assessed as accumulation at S phase at 50 nM after 72 hrs; assay type: functional, Homo sapiens
Method in brief: (§3)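 HCT116 cells exposed to 50 nM drug for 72 h, then cell-cycle distribution analysed. Sub-G1, G1, S and G2/M fractions reported as percent of cells, with untreated control cells for comparison.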

[4] = system: HCT-116; test: Growth inhibition of human HCT116 cells after 5 days by MTT assay; assay type: functional; details: HCT-116, 120 h
Method in brief: (§4)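 MTT assay after 5 day continuous exposure. GI50, TGI and LC50 calculated from the MTT data. Means ± SD of at least three independent experiments; coefficients of variation 10-20%. Compounds used as tri(methanesulfonate) salts.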

[5] = system: SN12C; test: Antitumor activity against human SN12C cells after 48 hrs; assay type: functional; method in brief: as §2
[6] = system: HCT-116; test: Cell cycle arrest in HCT116 cells assessed as accumulation at G1 phase at 50 nM after 72 hrs; assay type: functional, Homo sapiens; method in brief: as §3
[7] = system: MDA-MB-435; test: Antitumor activity against human MDA-MB-435 cells after 48 hrs; assay type: functional; details: MDA-MB-435, 48 h; method in brief: as §2
[8] = system: MIA PaCa-2; test: Inhibition of tumor growth in PaCa2 cells xenografted nu/nu mouse at 15 mg/kg; assay type: functional, Homo sapiens
Method in brief: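 PaCa-2 tumour fragments implanted on the flank of nu/nu mice, 10 per group. Intraperitoneal treatment, Q3Dx4, started 12 days post-inoculation at 80 mm3 tumour volume. Tumour growth inhibition measured.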

[9] = system: ASPC1; test: Antitumor activity against p53 null human ASPC1 cells; assay type: functional, cell-based
[10] = system: DU-145; test: Antitumor activity against human DU145 cells after 48 hrs; assay type: functional; details: DU-145, 48 h; method in brief: as §2
[11] = system: CAKI-1; test: Antitumor activity against human CAKI-1 cells after 48 hrs; assay type: functional; details: CAKI-1, 48 h; method in brief: as §2
[12] = system: ACHN; test: Antitumor activity against human ACHN cells after 48 hrs; assay type: functional; method in brief: as §2
[13] = Plasma clearance in CD2F1 mouse at 20 mg/kg, iv; assay type: ADME, organism-based; design: dose 20 mg/kg, route intravenous
Method in brief: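 Pilot pharmacokinetics in CD2F1 mice after i.v. injection. Total plasma clearance derived from plasma concentration data.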

[14] = system: HT-29; test: Growth inhibition of human HT29 cells after 5 days by MTT assay; assay type: functional; details: HT-29, 120 h; method in brief: as §4
[15] = system: SR; test: Antitumor activity against human SR cells after 48 hrs; assay type: functional; method in brief: as §1
[16] = system: HCT-15; test: Antitumor activity against human HCT15 cells after 48 hrs; assay type: functional; details: HCT-15, 48 h; method in brief: as §2
[17] = system: NCI-H23; test: Antitumor activity against human NCI-H23 cells after 48 hrs; assay type: functional; details: NCI-H23, 48 h; method in brief: as §2
[18] = system: SK-MEL-5; test: Antitumor activity against human SK-MEL-5 cells after 48 hrs; assay type: functional; details: SK-MEL-5, 48 h; method in brief: as §2
[19] = system: CCRF-CEM; test: Antitumor activity against human CCRF-CEM cells after 48 hrs; assay type: functional; method in brief: as §2
[20] = system: HCT-116; test: Antitumor activity against human HCT116 cells expressing wild type p53; assay type: functional; details: read-out: LC50 (the source's name)
Method in brief: (§5)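 Compounds tested as tri(methanesulfonate) salts, soluble in water and dilute buffers. Human tumour cells carrying wild-type or mutated p53 were exposed for 5 days, and viability was read by MTT assay. GI50, TGI and LC50 were calculated from the MTT data. Values are means ± SD of at least three independent experiments, with coefficients of variation of 10–20%.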

[21] = system: RPMI-8226; test: Antitumor activity against human RPMI-8226 cells after 48 hrs; assay type: functional; details: RPMI-8226, 48 h; method in brief: as §2
[22] = system: U-251; test: Antitumor activity against human U251 cells after 48 hrs; assay type: functional; details: U-251, 48 h; method in brief: as §1
[23] = system: SNB-75; test: Antitumor activity against human SNB75 cells after 48 hrs; assay type: functional; details: SNB-75, 48 h; method in brief: as §1
[24] = system: HT-29; test: Antitumor activity against HT29 cells expressing mutated p53; assay type: functional, cell-based; details: Homo sapiens; method in brief: as §5
[25] = system: SF-295; test: Antitumor activity against human SF295 cells after 48 hrs; assay type: functional; details: SF-295, 48 h; method in brief: as §2
[26] = system: A498; test: Antitumor activity against human A498 cells after 48 hrs; assay type: functional; details: A498, 48 h; method in brief: as §2
[27] = system: COLO 205; test: Antitumor activity against human COLO205 cells after 48 hrs; assay type: functional; details: COLO 205, 48 h; method in brief: as §2
[28] = system: MCF7; test: Antitumor activity against human MCF7 cells after 48 hrs; assay type: functional; details: MCF7, 48 h; method in brief: as §2
[29] = Antitumor activity against human HL60 (TB) cells after 48 hrs; assay type: functional, HL-60(TB); details: HL-60, 48 h; method in brief: as §2
[30] = Apparent volume of distribution in NCR nu/nu mouse at 20 mg/kg, iv; assay type: ADME, organism-based; design: dose 20 mg/kg, route intravenous; details: in vivo
Method in brief: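 Single i.v. dose of 20 mg/kg to ncr nu/nu mice and an F344 rat. Plasma concentrations followed over time and fitted by nonlinear regression to give distribution and elimination phases, AUC and apparent volumes of distribution. Detection limit 50 nM.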

[31] = system: COLO 205; test: Antitumor activity against human Colo205 cells expressing mutated p53; assay type: functional, cell-based; method in brief: as §5
[32] = system: HCT-116; test: Cell cycle arrest in HCT116 cells assessed as accumulation at Sub G1 phase at 50 nM after 72 hrs; assay type: functional, Homo sapiens; method in brief: as §3
[33] = system: Malme-3M; test: Antitumor activity against human MALME-3M cells after 48 hrs; assay type: functional; method in brief: as §2
[34] = read-out: Log LC50 (the source's name) (converted)

## COc1ccc2c(c1)c(=O)c1c(NCCCN3CCN(CCCN4C(=O)c5cccc6cc([N+](=O)[O-])cc(c56)C4=O)CC3)ccc3ncn2c31.CS(=O)(=O)O
[1]
  GI50: 0.00871 µM
[1]; [34]
  CC50: > 1 µM
[1]; read-out: Log TGI (converted)
  TGI: > 1 µM
[2]
  GI50: 0.0049 µM
[2]; [34]
  CC50: > 1 µM
[2]; read-out: Log TGI (converted)
  TGI: 0.0871 µM
[3]
  Activity: 2.3%
[4]
  GI50: 0.001 µM
  LC50: 0.03 µM
[5]
  GI50: 0.00251 µM
[5]; [34]
  CC50: > 1 µM
[5]; read-out: Log TGI (converted)
  TGI: > 1 µM
[6]
  Activity: 22.6%
[7]
  GI50: 0.00741 µM
[7]; [34]
  CC50: > 1 µM
[7]; read-out: Log TGI (converted)
  TGI: > 1 µM
[8]
  inhibition in vivo at 15 mg/kg: 53.5%
[9]
  pIC50: 7.15
[10]
  GI50: 0.00371 µM
[10]; [34]
  CC50: > 1 µM
[10]; read-out: Log TGI (converted)
  TGI: > 1 µM
[11]
  GI50: 0.00302 µM
[11]; [34]
  CC50: > 1 µM
[11]; read-out: Log TGI (converted)
  TGI: 0.0407 µM
[12]
  GI50: 0.000407 µM
[12]; [34]
  CC50: > 1 µM
[12]; read-out: Log TGI (converted)
  TGI: 0.0631 µM
[13]
  clearance: 14.3 L/h/kg
[14]
  GI50: 0.001 µM
[14]; read-out: LC50 (the source's name)
  CC50: 0.08 µM
[15]
  GI50: < 0.0001 µM
[15]; [34]
  CC50: 0.017 µM
[15]; read-out: Log TGI (converted)
  TGI: < 0.0001 µM
[16]
  GI50: 0.00309 µM
[16]; [34]
  CC50: > 1 µM
[16]; read-out: Log TGI (converted)
  TGI: > 1 µM
[17]
  GI50: 0.0204 µM
[17]; [34]
  CC50: > 1 µM
[17]; read-out: Log TGI (converted)
  TGI: > 1 µM
[18]
  GI50: 0.0049 µM
[18]; [34]
  CC50: 0.871 µM
[18]; read-out: Log TGI (converted)
  TGI: 0.0437 µM
[19]
  GI50: 0.00407 µM
[19]; [34]
  CC50: > 1 µM
[19]; read-out: Log TGI (converted)
  TGI: 0.0977 µM
[20]
  CC50: 0.03 µM
[21]
  GI50: 0.00407 µM
[21]; [34]
  CC50: > 1 µM
[21]; read-out: Log TGI (converted)
  TGI: > 1 µM
[22]
  GI50: 0.00219 µM
[22]; [34]
  CC50: > 1 µM
[22]; read-out: Log TGI (converted)
  TGI: > 1 µM
[23]
  GI50: 0.00676 µM
[23]; [34]
  CC50: > 1 µM
[23]; read-out: Log TGI (converted)
  TGI: 0.214 µM
[24]
  pIC50: 7.10
[25]
  GI50: 0.001 µM
[25]; [34]
  CC50: > 1 µM
[25]; read-out: Log TGI (converted)
  TGI: 0.0794 µM
[26]
  GI50: 0.00661 µM
[26]; [34]
  CC50: > 1 µM
[26]; read-out: Log TGI (converted)
  TGI: 0.331 µM
[27]
  GI50: 0.00631 µM
[27]; [34]
  CC50: > 1 µM
[27]; read-out: Log TGI (converted)
  TGI: > 1 µM
[28]
  GI50: 0.00468 µM
[28]; [34]
  CC50: > 1 µM
[28]; read-out: Log TGI (converted)
  TGI: > 1 µM
[29]
  GI50: 0.000159 µM
[29]; [34]
  CC50: > 1 µM
[30]
  Vd: 57 L/kg
[31]
  pIC50: 7.10
[32]
  Activity: 48%
[33]
  GI50: 0.00603 µM
[33]; [34]
  CC50: > 1 µM
[33]; read-out: Log TGI (converted)
  TGI: 0.0955 µM
